This is an account of results in ChEMBL document CHEMBL1140925, “Nuclear factor-kappaB mediated inhibition of cytokine production by imidazoline scaffolds” (J Med Chem, 2009).

Each structure is given as a SMILES string. Activity calls are given as the source filed them. No cut-off for these calls is given here. A value given as a limit tells only on which side of the number the result lay.

Experiment [1] concerns Blood. As to the kind of experiment: Antiinflammatory activity in human whole blood assessed as inhibition of IL-1-beta-induced IL6 production preincubated 2 hrs before addition of IL1-beta measured after 18 hrs by ELISA. The format is functional, tissue-based. Summed up: (§1)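 Human blood from donors with white count in the normal range, diluted 1:10 in RPMI-1640 with 10% FBS, penicillin and streptomycin. Aliquots were preincubated with vehicle (0.1% DMSO final) or compound at 10, 3, 1, 0.3 or 0.1 µM final for 2 h at 37 °C, 5% CO2. IL-1β (200 U/mL) was then added for 18 h, and plasma was collected and frozen. Cytokine was measured by ELISA.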
On the technique in general: In an ELISA, binding on a coated surface is turned into a signal by an enzyme label.

The test system of experiment [2] is Blood. Put plainly: Antiinflammatory activity in human whole blood assessed as inhibition of IL-1-beta-induced TNFalpha production preincubated 2 hrs before addition of IL1-beta measured after 18 hrs by ELISA. Type of experiment: functional, tissue-based. Summed up:
as §1

The test system of experiment [3] is HeLa. Put plainly: Induction of NF-kappaB-mediated transcription expressed in human HeLa cells at 20 uM by luciferase reporter gene assay. The format is cell-based. Put shortly:
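Stably integrated NF-κB-luc HeLa cells, hygromycin-selected, were exposed to 20 µM imidazoline without TNF-α activation. Firefly luciferase was read after 8 h, and signal was normalized to the TNF-α activation control.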

Experiment [4] is described as follows: (§2) Inhibition of TNF-alpha-induced NF-kappaB-mediated transcription expressed in human HeLa cells preincubated for 30 mins before addition of TNFalpha measured after 8 hrs by luciferase reporter gene assay. Type of experiment: cell-based. Put shortly:
(§3)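 HeLa/NF-κB-luc cells (5.0 × 10⁵ cells/mL) were grown 24 h, then switched to serum-free DMEM. They were pretreated 30 min at 37 °C with 0.05–20 µM imidazoline (1% DMSO vehicle), then stimulated with 25 ng/mL TNF-α for 8 h. Steady-Glo luminescence was normalized to TNF-α activation, and EC50 was taken from a variable-slope sigmoidal fit. Values are the mean of two independent experiments.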

Experiment [5] deals with HeLa. Described as §2. Type of experiment: cell-based. Put shortly: as §3
Experiment [6] deals with HeLa. As to the kind of experiment: Inhibition of TNF-alpha-induced NF-kappaB-mediated transcription expressed in human HeLa cells co-transfected with renilla luciferase-TK gene preincubated for 30 mins before TNFalpha challenge measured after 8 hrs by dual-glo luciferase reporter gene assay. The format is cell-based. Put shortly:
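HeLa cells were transiently cotransfected (lipofectamine 2000, 5–6 h) with 6×κB pNF-κB-luc and the pRL-TK Renilla control, then grown 24 h. They were pretreated 30 min with 0.312–20 µM (1% DMSO vehicle), then stimulated with 25 ng/mL TNF-α for 8 h at 37 °C. Dual-Glo firefly signal was normalized to Renilla luminescence.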

As a reminder, the EC50 is the concentration that produces a half-maximal response. A higher EC50 goes with a less potent agent. With `c1ccc(Cn2c(-c3ccccc3)nc(-c3ccccc3)c2-c2ccccc2)cc1`, the Activity entry in the experiment with Blood [1], in the experiment on Blood [2] and in the experiment on HeLa [5] was “Dose-dependent effect” in each case. In the experiment with HeLa [3], the result was inactive. The compound further registered an EC50 in experiment [4] of 27.7 µM. In the experiment on HeLa [5], this compound came in with a logEC50 of 1.44.

Broadly, the IC50 is the concentration that gives 50% inhibition. Consider `CCOC(=O)[C@]1(c2ccccc2)N=C(c2ccccc2)N(Cc2ccccc2)[C@@H]1c1ccccc1` [listing 1 of 2 here], for which the half-inhibitory concentration (IC50) with Blood [1] stood at 200 nM; in the experiment with Blood [2], 600 nM. This compound gave a concentration giving a half-maximal response (EC50) in experiment [4] of 1.6 µM.

In the case of `CCOC(=O)[C@@]1(c2ccccc2)N=C(c2ccccc2)N(Cc2ccccc2)[C@H]1c1ccccc1`, the Activity entry in the experiment on Blood [1], in the experiment with Blood [2] and in the experiment on HeLa [5] was “Dose-dependent effect” in each case. Moreover, the IC50 was found to be 583 nM with Blood [1] (Homo sapiens, Blood) and 700 nM in the experiment on Blood [2] (Homo sapiens, Blood). Besides, the outcome with HeLa [3] was inactive. Also, the 50% effective concentration (EC50) in experiment [4] was found to be 2.9 µM. Besides, the logEC50 in the experiment on HeLa [5] is 0.469.

In the case of `CCOC(=O)[C@]1(c2ccccc2)N=C(c2ccccc2)N(Cc2ccccc2)[C@@H]1c1ccccc1` [listing 2 of 2 here], the Activity result in the experiment on Blood [1], in the experiment on Blood [2] and in the experiment with HeLa [5] was “Dose-dependent effect” throughout. Moreover, the result in the experiment on HeLa [3] was inactive. Besides, the logEC50 with HeLa [5] turned out to be 0.209.

Take `OC[C@]1(c2ccccc2)N=C(c2ccccc2)N(Cc2ccccc2)[C@@H]1c1ccccc1` (racemic): the Activity result with Blood [1] and with HeLa [5] was “Dose-dependent effect” in each case. In the experiment with Blood [1] (Homo sapiens, Blood), the IC50 is more than 20000 nM. Moreover, in the experiment with Blood [2], the logIC50 came out at 1.29. The result in the experiment with HeLa [3] was inactive. This compound gave an EC50 in experiment [4] of more than 20 µM.

On to `O=C(OCc1ccccc1)[C@]1(c2ccccc2)N=C(c2ccccc2)N(Cc2ccccc2)[C@@H]1c1ccccc1` (racemic), for which, in the experiment with Blood [1], the Activity entry was “Dose-dependent effect” and the logIC50 is 0.77. Also, in the experiment on Blood [2], the Activity entry is “Dose-dependent effect” and the logIC50 came out at 0.51. In the experiment with Blood [2] (Homo sapiens, Blood), the IC50 worked out at 3200 nM. For the same compound, in the experiment with HeLa [3], the result was inactive. The compound also had an EC50 in experiment [4] of 3.5 µM. Also, in the experiment with HeLa [5], the Activity result is “Dose-dependent effect” and the logEC50 is 0.54.

Regarding `NC(=O)[C@]1(c2ccccc2)N=C(c2ccccc2)N(Cc2ccccc2)[C@@H]1c1ccccc1` (racemic), the Activity entry in the experiment with Blood [1] and with HeLa [5] was “Dose-dependent effect” throughout. Also, the results for the logIC50 with Blood [1] and in the experiment with Blood [2] were 1.08 and 1.668, respectively. The half-maximal inhibitory concentration (IC50) in the experiment with Blood [1] (Homo sapiens, Blood) was 11900 nM; with Blood [2] (Homo sapiens, Blood), more than 20000 nM. Also, in the experiment on HeLa [3], the result was inactive. In experiment [4], this compound displayed an EC50 of 26.2 µM. Moreover, the logEC50 with HeLa [5] is 1.55.

On to `c1ccc(CN2C(c3ccccc3)=N[C@H](c3ccccc3)[C@H]2c2ccccc2)cc1` (racemic), for which the Activity result in the experiment with Blood [1] was “Dose-dependent effect”. For the same compound, the IC50 in the experiment with Blood [1] (Homo sapiens, Blood) is 2470 nM. For the same compound, in the experiment with Blood [2], the Activity result is “Dose-dependent effect” and the logIC50 was found to be 0.39. In addition, the outcome with HeLa [3] was inactive. The response in experiment [4] was half-maximal at 4.59 µM (EC50). Moreover, in the experiment with HeLa [5], the Activity result is “Dose-dependent effect” and the logEC50 was 0.66.

Turning to `c1ccc(CN2C(c3ccccc3)=N[C@@H](c3ccccc3)[C@H]2c2ccccc2)cc1` (racemic), in the experiment on Blood [1], the Activity entry was “Dose-dependent effect”. The IC50 in the experiment with Blood [1] (Homo sapiens, Blood) was found to be 2400 nM. Also, in the experiment with Blood [2], the Activity entry is “Dose-dependent effect” and the logIC50 was determined as 0.38. Moreover, the result in the experiment with HeLa [3] was inactive. Besides, a half-maximal response in experiment [4] (EC50) required 11 µM. For the same compound, in the experiment with HeLa [5], the Activity result was “Dose-dependent effect” and the logEC50 came to 1.04.

Consider `COC(=O)[C@]1(c2ccccc2)N=C(c2ccccc2)N(Cc2ccccc2)[C@@H]1c1ccccc1` (racemic), for which the Activity result in the experiment on Blood [1], with Blood [2] and in the experiment on HeLa [5] was “Dose-dependent effect” each time. Besides, the logIC50 is recorded as 0.446 in the experiment on Blood [1] and 0.4761 with Blood [2]. Also, the IC50 with Blood [2] (Homo sapiens, Blood) stood at 2790 nM. In addition, the result with HeLa [3] was inactive. Further, in experiment [4], the 50% effective concentration (EC50) was found to be 7.47 µM. Further, in the experiment with HeLa [5], the logEC50 was 0.87.

Turning to `CCOC(=O)[C@]1(c2ccccc2)N=C(c2ccccc2)N(Cc2ccccc2)[C@@H]1c1ccccc1` (racemic), the Activity result with Blood [1], in the experiment on Blood [2] and with HeLa [5] was “Dose-dependent effect” each time. For the same compound, the logEC50 in the experiment with HeLa [6] amounted to 0.67; in the experiment with HeLa [5] it was 0.4. The result with HeLa [3] was inactive.

As to `O=C(O)[C@]1(c2ccccc2)N=C(c2ccccc2)N(Cc2ccccc2)[C@@H]1c1ccccc1` (racemic; 1) [listing 1 of 2 here], the half-inhibitory concentration (IC50) in the experiment on Blood [1] (Homo sapiens, Blood) was more than 20000 nM; in the experiment on Blood [2] (Homo sapiens, Blood), more than 20000 nM. Also, in experiment [4], a half-maximal response (EC50) required 0.95 µM.

For `O=C(O)[C@]1(c2ccccc2)N=C(c2ccccc2)N(Cc2ccccc2)[C@@H]1c1ccccc1` (racemic; 1) [listing 2 of 2 here], the Activity result in the experiment on Blood [1], with Blood [2] and in the experiment on HeLa [5] was “Dose-dependent effect” in each case. The result in the experiment on HeLa [3] was inactive.

Turning to `O=C(O)[C@]1(c2ccccc2)N=C(c2ccccc2)N(Cc2ccccc2)[C@@H]1c1ccccc1` (racemic; 2), the outcome with HeLa [3] and in the experiment on HeLa [5] was inactive.
